# In ChEMBL document CHEMBL4020838, “The Discovery of ( S)-1-(6-(3-((4-(1-(Cyclopropanecarbonyl)piperidin-4-yl)-2-methylphenyl)amino)-2,3-dihydro-1 H-inden-4-yl)pyridin-2-yl)-5-methyl-1 H-pyrazole-4-carboxylic Acid, a Soluble Guanylate Cyclase Activator Specifically Designed for Topical Ocular Delivery as a Therapy for Glaucoma” (J Med Chem, 2018):
# Active and inactive are the calls of the source. No cut-off for these calls is given here.
# Legend:
# [1] = Activation of HUVEC-derived soluble guanylate cyclase expressed in CHOK1 cells assessed as increase in cGMP production after 1 hr by HTRF assay; format: cell-based; conditions: CHO-K1, 1 h
# Outline: (§1)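 High-throughput assay in Chinese hamster ovary cells expressing sGC. cGMP was measured across a dose range. EC50 and Emax (maximal cGMP produced) were taken from the dose-response curve.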
# [2] = species: Homo sapiens; assay: Activation of HUVEC-derived soluble guanylate cyclase expressed in CHOK1 cells assessed as increase in cGMP production after 1 hr by HTRF assay relative to 1-{6-[5-chloro-2-({4-[trans-4-(trifluoromethyl)cyclohexyl]-benzyl}oxy)phenyl)pyridin-2-yl)-5-(trifluoromethyl)-1H-pyrazole-4-carboxylic acid; format: cell-based; outline: as §1
# [3] = Activation of soluble guanylate cyclase in human GTM3 cells assessed as increase in cGMP production after 30 mins by fluorescence assay; format: cell-based; conditions: Homo sapiens, GTM3, 0.5 h
# Outline: (§2)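 Immortalized glaucomatous trabecular meshwork (GTM-3) cells expressing endogenous levels of sGC were used. cGMP was read across a dose range. EC50 and Emax were derived from the dose-response curve.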
# [4] = species: Homo sapiens; assay: Activation of soluble guanylate cyclase in human GTM3 cells assessed as increase in cGMP production after 30 mins by fluorescence assay relative to 1-{6-[5-chloro-2-({4-[trans-4-(trifluoromethyl)cyclohexyl]-benzyl}oxy)phenyl)pyridin-2-yl)-5-(trifluoromethyl)-1H-pyrazole-4-carboxylic acid; format: cell-based; outline: as §2
# [5] = system: Oryctolagus cuniculus; assay: Toxicity in New Zealand albino rabbit eye up to 300 ug administered as single topical dose measured up to 24 hrs post dose; conditions: in vivo, topical_or_ocular
# [6] = system: Cynomolgus monkey; assay: Reduction of intraocular pressure in laser-induced ocular hypertensive cynomolgus monkey at 300 ug administered as single topical dose; format: functional; conditions: Macaca fascicularis
# Outline: (§3)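 Cynomolgus monkeys with laser-induced elevated IOP received a single topical ocular dose of 300 μg in a 30 μL drop. IOP and ocular signs were observed after dosing.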
# [7] = system: Cynomolgus monkey; assay: Toxicity in laser-induced ocular hypertensive cynomolgus monkey assessed as ocular irritation at 300 ug administered as single topical dose; parameters: species or system Macaca fascicularis; conditions: in vivo, topical_or_ocular; outline: as §3
# [8] = system: Cynomolgus monkey; assay: Reduction of intraocular pressure in laser-induced ocular hypertensive cynomolgus monkey at 100 ug administered as single topical dose measured at 6 hr post dose relative to control; format: functional, Macaca fascicularis; parameters: scale not given: the % may be the effect or the level left
# Outline: (§4)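 Cynomolgus monkeys with laser-induced elevated IOP received one 30 μL topical ocular drop containing 100 μg of compound, formulated as a suspension. Percent IOP reduction was recorded at 6 h and at 24 h after dosing.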
# [9] = system: Cynomolgus monkey; assay: Reduction of intraocular pressure in laser-induced ocular hypertensive cynomolgus monkey at 100 ug administered as single topical dose measured at 24 hrs post dose relative to control; format: functional, Macaca fascicularis; parameters: scale not given: the % may be the effect or the level left; outline: as §4
# [10] = system: Cynomolgus monkey; assay: Toxicity in laser-induced ocular hypertensive cynomolgus monkey assessed as conjunctival hyperemia at 300 ug administered as single topical dose; parameters: species or system Macaca fascicularis; conditions: in vivo, topical_or_ocular; outline: as §3
# [11] = system: Cynomolgus monkey; assay: Toxicity in laser-induced ocular hypertensive cynomolgus monkey assessed as ocular discharge at 300 ug administered as single topical dose; parameters: species or system Macaca fascicularis; conditions: in vivo, topical_or_ocular; outline: as §3
# [12] = system: Oryctolagus cuniculus; assay: Toxicity in New Zealand albino rabbit assessed as conjunctival hyperemia at 300 ug administered as single topical dose measured up to 24 hrs post dose; conditions: in vivo, topical_or_ocular
# [13] = system: Oryctolagus cuniculus; assay: Toxicity in New Zealand albino rabbit assessed as ocular discharge at 300 ug administered as single topical dose measured up to 24 hrs post dose; conditions: in vivo, topical_or_ocular
EC50 [1] [nM],EC50 [3] [nM],SMILES,Emax [2] [%],Emax [4] [%],Activity [5],Activity [6],Activity [7],Activity [8] [%],Activity [9] [%],Activity [10],Activity [11],Activity [12],Activity [13]
1,12,CCc1c(C)sc(-c2cccc(-n3ncc(C(=O)O)c3C(F)(F)F)n2)c1COc1ccc(C2CCN(C(=O)C3CC3)CC2)cc1C,101,93,Non-Toxic,Active,Toxic,–,–,–,–,–,–
5.5,370,CCC(=O)N1CCC(c2ccc(OCc3ccsc3-c3cccc(-n4ncc(C(=O)O)c4C(F)(F)F)n3)c(C)c2)CC1,100,97,–,–,–,17,10,Toxic,Toxic,Toxic,Toxic
